{
  "source": "ChEMBL document CHEMBL4229550",
  "about": "“An antimycobacterial pleuromutilin analogue effective against dormant bacilli” (Bioorg Med Chem, 2018)",
  "key": {"Acinetobacter baumannii [1]": {"system": "Acinetobacter baumannii", "experiment": "Antibacterial activity against Acinetobacter baumannii ATCC 19606 incubated for 24 hrs under aerobic condition by MABA", "format": "functional", "details": "ATCC 19606 = CIP 70.34 = JCM 6841, 24 h, read-out: MIC100", "summary_of_the_method": "(§1)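 Mid-log cultures at OD 0.5 were exposed to serial dilutions under aerobic conditions at 37 °C for 24 h. Resazurin was then added from a 0.08% stock for 1 h. MIC100 was the lowest concentration where the dye stayed blue (pink means growth). Absorbance was also read at 570 and 600 nm.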"}, "Staphylococcus aureus [2]": {"system": "Staphylococcus aureus", "experiment": "Antibacterial activity against Staphylococcus aureus BAA 1683 incubated for 24 hrs under aerobic condition by MABA", "format": "functional", "details": "BAA 1683, 24 h, read-out: MIC100", "summary_of_the_method": "as §1"}, "Klebsiella pneumoniae [3]": {"system": "Klebsiella pneumoniae", "experiment": "Antibacterial activity against Klebsiella pneumoniae ATCC 12019 incubated for 24 hrs under aerobic condition by MABA", "format": "functional", "details": "ATCC 12019, 24 h, read-out: MIC100", "summary_of_the_method": "as §1"}, "Enterococcus faecalis [4]": {"system": "Enterococcus faecalis", "experiment": "Bactericidal activity against Enterococcus faecalis ATCC 349 incubated for 24 hrs under aerobic condition by MABA", "format": "functional", "details": "ATCC 349, 24 h"}, "Staphylococcus aureus [5]": {"system": "Staphylococcus aureus", "experiment": "Antibacterial activity against Staphylococcus aureus ATCC 25923 incubated for 24 hrs under aerobic condition by MABA", "format": "functional", "details": "ATCC 25923, 24 h, read-out: MIC100", "summary_of_the_method": "as §1"}, "Klebsiella pneumoniae [6]": {"system": "Klebsiella pneumoniae", "experiment": "Bactericidal activity against Klebsiella pneumoniae ATCC 12019 incubated for 24 hrs under aerobic condition by MABA", "format": "functional", "details": "ATCC 12019, 24 h"}, "Staphylococcus aureus [7]": {"system": "Staphylococcus aureus", "experiment": "Antibacterial activity against Staphylococcus aureus BAA 44 incubated for 24 hrs under aerobic condition by MABA", "format": "functional", "details": "BAA 44, 24 h, read-out: MIC100", "summary_of_the_method": "as §1"}, "Staphylococcus aureus [8]": {"system": "Staphylococcus aureus", "experiment": "Bactericidal activity against Staphylococcus aureus BAA 1683 incubated for 24 hrs under aerobic condition by MABA", "format": "functional", "details": "BAA 1683, 24 h"}, "Bacillus subtilis [9]": {"system": "Bacillus subtilis", "experiment": "Bactericidal activity against Bacillus subtilis ATCC 6051 incubated for 24 hrs under aerobic condition by MABA", "format": "functional", "details": "ATCC 6051, 24 h"}, "Enterococcus faecalis [10]": {"system": "Enterococcus faecalis", "experiment": "Bactericidal activity against Enterococcus faecalis ATCC 19433 incubated for 24 hrs under aerobic condition by MABA", "format": "functional", "details": "ATCC 19433, 24 h"}, "Streptococcus pneumoniae [11]": {"system": "Streptococcus pneumoniae", "experiment": "Antibacterial activity against Streptococcus pneumoniae ATCC 6301 incubated for 24 hrs under aerobic condition by MABA", "format": "functional", "details": "ATCC 6301, 24 h, read-out: MIC100", "summary_of_the_method": "as §1"}, "Staphylococcus aureus [12]": {"system": "Staphylococcus aureus", "experiment": "Bactericidal activity against Staphylococcus aureus ATCC 25923 incubated for 24 hrs under aerobic condition by MABA", "format": "functional", "details": "ATCC 25923, 24 h"}, "[13]": {"system": "Mycobacterium tuberculosis", "experiment": "Bactericidal activity against non-replicating Mycobacterium tuberculosis CDC1551 expressing tdTomato infected in mouse J774A.1 cells at 2 times MIC after 48 hrs by UV-Visible spectroscopic method", "format": "functional, organism-based", "summary_of_the_method": "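J774A.1 macrophages are seeded at […] cells/well in DMEM and incubated overnight at 37 °C. They are infected with saline-washed Mtb CDC1551-tdTomato (10^6 bacteria, MOI ≈10), and extracellular bacteria are washed off with PBS. Treatment is at 2×MIC, with fluorescence emission read at 581 nm at 24, 48, 72 and 96 h. Survivors are confirmed by serial dilution and plating on 7H11.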"}, "Staphylococcus aureus [14]": {"system": "Staphylococcus aureus", "experiment": "Bactericidal activity against Staphylococcus aureus BAA 44 incubated for 24 hrs under aerobic condition by MABA", "format": "functional", "details": "BAA 44, 24 h"}, "[15]": {"system": "Mycolicibacterium smegmatis", "experiment": "Bactericidal activity against Mycobacterium smegmatis ATCC 607 incubated for 48 hrs under aerobic condition by MABA", "format": "functional", "details": "ATCC 607, 48 h"}, "Escherichia coli [16]": {"system": "Escherichia coli", "experiment": "Bactericidal activity against Escherichia coli ATCC 10798 incubated for 24 hrs under aerobic condition by MABA", "format": "functional", "details": "ATCC 10798, 24 h"}, "[17]": {"system": "Mycobacterium tuberculosis", "experiment": "Bactericidal activity against replicating Mycobacterium tuberculosis H37Rv incubated for 15 days under aerobic condition by MABA", "format": "functional", "details": "360 h", "summary_of_the_method": "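Mtb H37Rv grown in 7H9/OADC at 37 °C with shaking to OD600 0.5. The 0.5-OD culture is exposed aerobically to serial dilutions for 15 days at 37 °C. Resazurin (0.02% stock) is then added for 4 h at 37 °C with shaking.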"}, "Vero": {"system": "Vero", "experiment": "Cytotoxicity against African green monkey Vero cells assessed as reduction in cell viability after 72 hrs by MTT assay", "format": "cell-based", "details": "Chlorocebus sabaeus", "summary_of_the_method": "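Vero cells were grown in complete EMEM with 10% FBS and exposed for 72 h to 0.78–200 µg/mL. The medium was then swapped for phenol-red-free EMEM and MTT was added. Formazan absorbance was read at 570 nm to give IC50.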"}, "Staphylococcus aureus [18]": {"system": "Staphylococcus aureus", "experiment": "Bactericidal activity against Staphylococcus aureus incubated for 24 hrs under aerobic condition by MABA", "format": "functional"}, "Streptococcus salivarius": {"system": "Streptococcus salivarius", "experiment": "Bactericidal activity against Streptococcus salivarius ATCC 6301 incubated for 24 hrs under aerobic condition by MABA", "format": "functional", "details": "ATCC 6301, 24 h"}, "Acinetobacter baumannii [19]": {"system": "Acinetobacter baumannii", "experiment": "Bactericidal activity against Acinetobacter baumannii ATCC 19606 incubated for 24 hrs under aerobic condition by MABA", "format": "functional", "details": "ATCC 19606 = CIP 70.34 = JCM 6841, 24 h"}, "Staphylococcus aureus [20]": {"system": "Staphylococcus aureus", "experiment": "Bactericidal activity against Staphylococcus aureus BAA 2094 incubated for 24 hrs under aerobic condition by MABA", "format": "functional", "details": "BAA 2094, 24 h"}, "Escherichia coli [21]": {"system": "Escherichia coli", "experiment": "Antibacterial activity against Escherichia coli ATCC 10798 incubated for 24 hrs under aerobic condition by MABA", "format": "functional", "details": "ATCC 10798, 24 h, read-out: MIC100", "summary_of_the_method": "as §1"}, "Clostridioides difficile": {"system": "Clostridioides difficile", "experiment": "Bactericidal activity against Clostridium difficile ATCC 700057 incubated for 24 hrs […] by MABA", "format": "functional", "details": "ATCC 700057, 24 h"}, "Bacillus subtilis [22]": {"system": "Bacillus subtilis", "experiment": "Antibacterial activity against Bacillus subtilis ATCC 6051 incubated for 24 hrs under aerobic condition by MABA", "format": "functional", "details": "ATCC 6051, 24 h, read-out: MIC100", "summary_of_the_method": "as §1"}, "[23]": {"system": "Mycolicibacterium smegmatis", "experiment": "Antibacterial activity against Mycobacterium smegmatis ATCC 607 incubated for 48 hrs under aerobic condition by MABA", "format": "functional", "details": "ATCC 607, 48 h, read-out: MIC100", "summary_of_the_method": "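Mid-log culture at OD 0.5 was incubated with serial dilutions aerobically at 37 °C for 48 h. Resazurin was then added from a 0.08% stock for 1 h. MIC100 was the lowest concentration that stayed blue; absorbance was also read at 570/600 nm.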"}, "Enterococcus faecalis [24]": {"system": "Enterococcus faecalis", "experiment": "Antibacterial activity against Enterococcus faecalis ATCC 349 incubated for 24 hrs under aerobic condition by MABA", "format": "functional", "details": "ATCC 349, 24 h, read-out: MIC100", "summary_of_the_method": "as §1"}, "Enterococcus faecalis [25]": {"system": "Enterococcus faecalis", "experiment": "Antibacterial activity against Enterococcus faecalis ATCC 19433 incubated for 24 hrs under aerobic condition by MABA", "format": "functional", "details": "ATCC 19433, 24 h, read-out: MIC100", "summary_of_the_method": "as §1"}, "Streptococcus pneumoniae [26]": {"system": "Streptococcus pneumoniae", "experiment": "Bactericidal activity against Streptococcus pneumoniae ATCC 6301 incubated for 24 hrs under aerobic condition by MABA", "format": "functional", "details": "ATCC 6301, 24 h"}},
  "note": "Active and inactive are the calls of the source. The rule behind the calls is not given here.",
  "data": [
    {"smiles": "CO[C@H]1/C=C/O[C@@]2(C)Oc3c(C)c(O)c4c(O)c(c(/C=N/N5CCN(C)CC5)c(O)c4c3C2=O)NC(=O)/C(C)=C\\C=C\\[C@H](C)[C@H](O)[C@@H](C)[C@@H](O)[C@@H](C)[C@H](OC(C)=O)[C@@H]1C", "note": "[RIFAMPIN]", "values": [
      {"measurement": "MIC", "setting": "Acinetobacter baumannii [1]", "value": 2.35, "unit": "µg/mL"},
      {"measurement": "MIC", "setting": "Staphylococcus aureus [2]", "value": 0.15, "unit": "µg/mL"},
      {"measurement": "MIC", "setting": "Klebsiella pneumoniae [3]", "value": 1.56, "unit": "µg/mL"},
      {"measurement": "MBC", "setting": "Enterococcus faecalis [4]", "value": "> 25", "unit": "µg/mL"},
      {"measurement": "MIC", "setting": "Staphylococcus aureus [5]", "value": "> 25", "unit": "µg/mL"},
      {"measurement": "MBC", "setting": "Klebsiella pneumoniae [6]", "value": 3.13, "unit": "µg/mL"},
      {"measurement": "MIC", "setting": "Staphylococcus aureus [7]", "value": 6.25, "unit": "µg/mL"},
      {"measurement": "MBC", "setting": "Staphylococcus aureus [8]", "value": 0.2, "unit": "µg/mL"},
      {"measurement": "MBC", "setting": "Bacillus subtilis [9]", "value": 0.4, "unit": "µg/mL"},
      {"measurement": "MBC", "setting": "Enterococcus faecalis [10]", "value": 1.56, "unit": "µg/mL"},
      {"measurement": "MIC", "setting": "Streptococcus pneumoniae [11]", "value": 25, "unit": "µg/mL"},
      {"measurement": "MBC", "setting": "Staphylococcus aureus [12]", "value": "> 25", "unit": "µg/mL"},
      {"measurement": "Activity", "setting": "[13]", "value": "Active"},
      {"measurement": "MBC", "setting": "Staphylococcus aureus [14]", "value": 25, "unit": "µg/mL"},
      {"measurement": "MBC", "setting": "[15]", "value": "> 25", "unit": "µg/mL"},
      {"measurement": "MBC", "setting": "Escherichia coli [16]", "value": 25, "unit": "µg/mL"},
      {"measurement": "MBC", "setting": "[17]", "value": 0.01, "unit": "µg/mL"},
      {"measurement": "IC50", "setting": "Vero", "value": "> 200", "unit": "µg/mL"},
      {"measurement": "MBC", "setting": "Staphylococcus aureus [18]", "value": 0.4, "unit": "µg/mL"},
      {"measurement": "MBC", "setting": "Streptococcus salivarius", "value": "> 25", "unit": "µg/mL"},
      {"measurement": "MBC", "setting": "Acinetobacter baumannii [19]", "value": 3.13, "unit": "µg/mL"},
      {"measurement": "MBC", "setting": "Staphylococcus aureus [20]", "value": 0.2, "unit": "µg/mL"},
      {"measurement": "MIC", "setting": "Escherichia coli [21]", "value": 3.13, "unit": "µg/mL"},
      {"measurement": "MBC", "setting": "Clostridioides difficile", "value": 0.78, "unit": "µg/mL"},
      {"measurement": "MIC", "setting": "Bacillus subtilis [22]", "value": 0.3, "unit": "µg/mL"},
      {"measurement": "MIC", "setting": "[23]", "value": "> 25", "unit": "µg/mL"},
      {"measurement": "MIC", "setting": "Enterococcus faecalis [24]", "value": "> 25", "unit": "µg/mL"},
      {"measurement": "MIC", "setting": "Enterococcus faecalis [25]", "value": 0.78, "unit": "µg/mL"},
      {"measurement": "MBC", "setting": "Streptococcus pneumoniae [26]", "value": "> 25", "unit": "µg/mL"}
    ]}
  ]
}
